A short description of test [1]: Stabilization of d[AGAG3AG2GCGCTG3AG2AG3GCT] sequence of c-kit1 G-quadruplex DNA assessed as change in melting temperature at 1 uM by FRET assay. The gist of the method:
(§1)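 Dual-labelled FAM/TAMRA oligos at 400nM in 60mM KCl potassium cacodylate buffer, pH 7.4, heated to 85 °C for 10 min, then cooled. Ligand added to 1µM; buffer alone as negative control. Excitation 450–495nm, emission read at 515–545nm every 0.5 °C from 30–100 °C. ΔTm is ligand Tm minus control Tm, from four experiments ± maximum sd; c-kit1 curves fitted to sigmoids.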

The nature of test [2]: Stabilization of d[G3(T2AG3)3] sequence of F21T telomeric G-quadruplex DNA assessed as change in melting temperature at 1 uM by FRET assay. The gist of the method:
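Dual-labelled oligo (5′-FAM, 3′-TAMRA) at 400nM in FRET buffer (60mM KCl, K cacodylate, pH 7.4), heated to 85 °C for 10 min, cooled to room temperature. Ligand added from DMSO dilution. Excitation 450–495nm, emission 515–545nm, read every 0.5 °C from 30–100 °C. ΔTm from four experiments: averaged ligand Tm minus averaged buffer-control Tm, ± maximum sd.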

Test [3] can be described thus: Stabilization of d[C3G3CG3CGCGAG3AG4AG2] sequence of c-kit2 G-quadruplex DNA assessed as change in melting temperature at 1 uM by FRET assay. In outline:
as §1

Test [4] is described as follows: Stabilization of d[G3(T2AG3)3] sequence of F21T telomeric G-quadruplex DNA assessed as change in melting temperature at 1 uM by FRET assay relative to BRACO-19 in presence of calf thymus DNA. In outline: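 F21T FRET melting with ligand at 1µM in the presence of calf thymus DNA competitor at increasing bp concentrations. Retained stabilization, from three experiments, normalized to the ligand's ΔTm with no competitor (100%) ± normalized sd.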

For another test, the species on record is Homo sapiens. Description: Binding affinity to biotin-labeled human telomeric d[AG3(T2AG3)3] sequence by surface plasmon resonance analysis. The gist of the method:
(§2)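 Streptavidin chip with 5′-biotinylated DNA immobilized to 350-400 RU; blank reference flow cell. Run in 10mM HEPES, 100mM KCl, 3mM EDTA, P20 surfactant, pH 7.3, 25°C. Ligand 1nM to 10µM (from 20mM DMSO stock) injected at 50µl/min for 5–10 min to steady state, then 10 min buffer dissociation; glycine pH 2.0 regeneration between cycles.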

Test [5] in a line: Binding affinity to biotin-labeled d[(AG3)2CGCTG3AG2AG3] sequence of c-kit1 G-quadruplex DNA by surface plasmon resonance analysis. The gist of the method: as §2
Test [6] can be described thus: Binding affinity to biotin-labeled d[(CG3)2CGCGAG3AG4] sequence of c-kit2 G-quadruplex DNA by surface plasmon resonance analysis. The gist of the method:
as §2

The nature of test [7]: Binding affinity to biotin-labeled d[(AG3TG4)2A] sequence of c-myc G-quadruplex DNA by surface plasmon resonance analysis. The gist of the method: as §2
The nature of test [8]: Binding affinity to biotin-labeled d[CGA2T2CGTCTC2GA2T2CG] sequence of duplex DNA by surface plasmon resonance analysis. The gist of the method:
as §2

Test [9] can be described thus: Selectivity ratio of equilibrium binding constant K for human telomeric d[AG3(T2AG3)3] sequence to equilibrium binding constant K for d[CGA2T2CGTCTC2GA2T2CG] sequence of duplex DNA.
Test [10] is described as follows: Selectivity ratio of equilibrium binding constant K for d[(AG3)2CGCTG3AG2AG3] sequence of c-kit1 G-quadruplex DNA to equilibrium binding constant K for d[CGA2T2CGTCTC2GA2T2CG] sequence of duplex DNA.
Test [11] can be described thus: Selectivity ratio of equilibrium binding constant K for d[(CG3)2CGCGAG3AG4] sequence of c-kit2 G-quadruplex DNA to equilibrium binding constant K for d[CGA2T2CGTCTC2GA2T2CG] sequence of duplex DNA.
Test [12] in a line: Selectivity ratio of equilibrium binding constant K for d[(AG3TG4)2A] sequence of c-myc G-quadruplex DNA to equilibrium binding constant K for d[CGA2T2CGTCTC2GA2T2CG] sequence of duplex DNA.
Test [13] deals with T1, Telomerase reverse transcriptase (Homo sapiens, UniProt O14746). Description: Inhibition of telomerase by TRAP-LIG assay.
T1 sequence (O14746 whole entry): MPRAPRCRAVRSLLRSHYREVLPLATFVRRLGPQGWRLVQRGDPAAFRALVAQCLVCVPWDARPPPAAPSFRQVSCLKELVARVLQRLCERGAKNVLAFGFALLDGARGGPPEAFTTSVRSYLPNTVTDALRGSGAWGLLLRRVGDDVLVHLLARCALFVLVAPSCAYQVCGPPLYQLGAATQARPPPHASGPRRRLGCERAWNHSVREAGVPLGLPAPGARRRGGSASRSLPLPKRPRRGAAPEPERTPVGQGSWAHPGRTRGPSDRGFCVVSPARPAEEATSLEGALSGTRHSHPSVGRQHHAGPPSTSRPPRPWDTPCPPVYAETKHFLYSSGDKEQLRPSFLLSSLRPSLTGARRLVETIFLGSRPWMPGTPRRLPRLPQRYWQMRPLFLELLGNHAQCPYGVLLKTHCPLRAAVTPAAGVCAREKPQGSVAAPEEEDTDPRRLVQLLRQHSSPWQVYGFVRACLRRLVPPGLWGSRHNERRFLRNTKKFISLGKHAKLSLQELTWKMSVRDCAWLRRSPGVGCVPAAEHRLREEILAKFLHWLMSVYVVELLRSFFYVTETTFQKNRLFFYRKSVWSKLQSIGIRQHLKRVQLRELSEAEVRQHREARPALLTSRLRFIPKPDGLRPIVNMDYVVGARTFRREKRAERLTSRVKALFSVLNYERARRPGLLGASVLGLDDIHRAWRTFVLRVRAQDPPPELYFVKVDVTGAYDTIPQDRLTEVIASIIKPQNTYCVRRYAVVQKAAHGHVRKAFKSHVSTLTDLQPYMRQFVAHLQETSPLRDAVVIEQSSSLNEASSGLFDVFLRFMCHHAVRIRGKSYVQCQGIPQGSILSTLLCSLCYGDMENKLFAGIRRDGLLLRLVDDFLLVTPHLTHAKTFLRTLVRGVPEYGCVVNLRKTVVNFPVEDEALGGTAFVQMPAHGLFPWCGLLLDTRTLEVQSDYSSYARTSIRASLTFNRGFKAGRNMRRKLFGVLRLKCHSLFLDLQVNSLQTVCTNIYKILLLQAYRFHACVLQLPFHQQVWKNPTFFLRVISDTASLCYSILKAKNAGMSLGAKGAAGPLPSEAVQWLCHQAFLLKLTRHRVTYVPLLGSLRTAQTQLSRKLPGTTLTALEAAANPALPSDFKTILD
The target of test [14] is T1, Telomerase reverse transcriptase. Description: Inhibition of telomerase at 50 uM by TRAP-LIG assay relative to control.
Test [15] concerns MCF7. Description: Cytotoxicity against human MCF7 cells after 96 hrs by SRB assay. The class given is functional, cell-based. To be noted: MCF7, 96 h.
Test [16] has as its system A549. Description: Cytotoxicity against human A549 cells after 96 hrs by SRB assay. The class given is functional, cell-based. Particulars: A549, 96 h.
The nature of test [17]: Cytotoxicity against human WI38 cells after 96 hrs by SRB assay. Particulars: WI-38, 96 h. The class given is cell-based.
Test [18] deals with A549. Description: Selectivity ratio of IC50 for human A549 cells to IC50 for human WI38 cells.
Test [19] relates to MCF7. Description: Cytotoxicity against human MCF7 cells assessed as population doubling at 3.50 uM after 1 week […] relative to control. The class given is functional. In outline:
(§3)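 MCF7 cells (1×10^5) treated with sub-cytotoxic ligand concentrations for 1 week, biweekly dosing. Cells counted by haemocytometer; population doublings n = (log Pn – log P0)/log2. Values normalized to vehicle control (100%) ± sd, two independent concentrations per ligand.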

Test [20] relates to MCF7. Description: Cytotoxicity against human MCF7 cells assessed as population doubling at 7 uM after 1 week […] relative to control. The class given is functional. In outline:
as §3

In test [21] the test system is MCF7. Description: Cytotoxicity against human MCF7 cells assessed as cell senescence at 3.5 uM after 1 week by beta-galactosidase assay. The class given is functional.
Test [22] is described as follows: Stabilization of d[(TA)2GC(TA)2T6(TA)2]GC(TA)2 sequence of duplex DNA assessed as change in melting temperature at 1 uM by FRET assay. In outline:
as §1

In test [23] the test system is MCF7. Description: Selectivity ratio of IC50 for human MCF7 cells to IC50 for human WI38 cells.
In test [24] the test system is MCF7. Description: Cytotoxicity against human MCF7 cells assessed as population doubling at 1 uM after 1 week […] relative to control. The class given is functional. In outline: as §3
In test [25] the test system is MCF7. Description: Cytotoxicity against human MCF7 cells assessed as population doubling at 2 uM after 1 week […] relative to control. The class given is functional. The gist of the method:
as §3

The test system of test [26] is MCF7. Description: Cytotoxicity against human MCF7 cells assessed as cell senescence at 1 uM after 1 week by beta-galactosidase assay. The class given is functional.
The subject of test [27] is MCF7. Description: Cytotoxicity against human MCF7 cells assessed as cell senescence at 2 uM after 1 week by beta-galactosidase assay. The class given is functional.

The results in this text go back to ChEMBL document CHEMBL1151765, “Rational design of substituted diarylureas: a scaffold for binding to G-quadruplex motifs” (J Med Chem, 2008).

Activity calls are given as the source filed them. No cut-off for these calls is given here.

Take `O=C(CCCN1CCCC1)Nc1ccc(NC(=O)c2cccc(NC(=O)Nc3cccc(C(=O)Nc4ccc(NC(=O)CCCN5CCCC5)cc4)c3)c2)cc1`: the results for the change in melting temperature (ΔTm) in test [1], in test [2] and in test [3] were 10.1 °C, 12 °C and 17.1 °C, respectively. For the same molecule, in test [4], the result was Active. The KA in the test filed under Homo sapiens is 0.4 ×10⁶ /M; in test [5], 0.4 ×10⁶ /M; in [6], 3.1 ×10⁶ /M; in test [7], 0.9 ×10⁶ /M; in [8], less than 1 ×10³ /M. Besides, the Selectivity ratio in [9], in test [10], in [11] and in test [12] was greater than 400 throughout. The same molecule had an EC50 in test [13] greater than 50 µM. The molecule also displayed an inhibition in test [14] of 36%. Besides, the half-inhibitory concentration (IC50) with MCF7 [15] is 11.1 µM; in the test with A549 [16], greater than 50 µM; in test [17], greater than 50 µM. The “Ratio IC50” value in the test with A549 [18] was determined as 1. In addition, the results for the Activity with MCF7 [19], in the test with MCF7 [20] and in the test on MCF7 [21] were 96%, 81.5% and 1.6%, respectively.
Take `O=C(CCN1CCCC1)Nc1cccc(NC(=O)c2ccc(NC(=O)Nc3ccc(C(=O)Nc4cccc(NC(=O)CCN5CCCC5)c4)cc3)cc2)c1`: the change in melting temperature (ΔTm) turned out to be 0.5 °C in test [1], 5.1 °C in test [2], 7.5 °C in test [3] and 4.9 °C in test [22]. The figures for the IC50 (in the test with MCF7 [15]; with A549 [16]; in test [17]) were 3.2 µM, 4.3 µM and greater than 50 µM, respectively. The Ratio IC50 in the test on MCF7 [23] was 15.6; in the test on A549 [18], 11.6. For the same molecule, the Activity with MCF7 [24] was 82.9%; in the test with MCF7 [25], 44%; in the test on MCF7 [26], 3%; in the test on MCF7 [27], 4.1%.
